Results: ChEMBL document CHEMBL4406821, “Novel dual inhibitors targeting CDK4 and VEGFR2 synergistically suppressed cancer progression and angiogenesis” (Eur J Med Chem, 2019)
Calls of active or inactive are those of the source. No cut-off for these calls is given here.

Columns and labels:
[1] = target: Tyrosine-protein kinase Fgr (Homo sapiens) (UniProt P09769); test: Inhibition of recombinant human FGR (2 to end residues) at 1 uM using poly(Glu, Tyr) 4:1 as substrate incubated for 40 mins in presence of [gamma-33P]-ATP by scintillation counting method relative to control
[2] = Clearance in Sprague-Dawley rat at 10 mg/kg, po by HPLC-MS analysis; assay type: ADME, organism-based; details: in vivo
How it was run: (§1)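 Rats fitted with jugular vein catheters for serial blood sampling. Compound dissolved in saline with 5% (v/v) DMSO and given as a single 10 mg/kg dose iv or po after an overnight fast, n = 5 per group. Plasma isolated at once and measured by HPLC with tandem MS detection. Parameters derived by noncompartmental fitting.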

[3] = target: Dual specificity mitogen-activated protein kinase kinase 4 (Mus musculus) (UniProt P47809); test: Inhibition of recombinant mouse MKK4 (34 to end residues) at 1 uM using unactive JNK1a1 as substrate incubated for 40 mins in presence of [gamma-33P]-ATP by scintillation counting method relative to control
[4] = target: Proto-oncogene tyrosine-protein kinase receptor Ret (Homo sapiens) (UniProt P07949); test: Inhibition of recombinant human RET (658 to end residues) at 1 uM using KKKSPGEYVNIEFG as substrate incubated for 40 mins in presence of [gamma-33P]-ATP by scintillation counting method relative to control
SiHa = test: Antitumor activity against human SiHa cells xenografted in NOD/SCID BALB/c mouse assessed as tumor growth inhibition at 10 to 40 mg/kg, po administered for 21 days; assay type: functional, organism-based
[5] = target: Serine/threonine-protein kinase B-raf (Homo sapiens) (UniProt P15056); test: Inhibition of recombinant human B-Raf (416 to end residues) at 1 uM using myelin as substrate incubated for 40 mins in presence of [gamma-33P]-ATP by scintillation counting method relative to control
How it was run: (§2)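 Kinase panel profiling at 1 μM performed by Eurofins KinaseProfiler; percent inhibition reported as mean of two independent experiments.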

[6] = target: Protein-tyrosine kinase 2-beta (Homo sapiens) (UniProt Q14289); test: Inhibition of recombinant human full length PYK2 at 1 uM using poly(Glu, Tyr) 4:1 as substrate incubated for 40 mins in presence of [gamma-33P]-ATP by scintillation counting method relative to control
[7] = target: Leukocyte tyrosine kinase receptor (Homo sapiens) (UniProt P29376); test: Inhibition of recombinant human LTK (450 to end residues) at 1 uM using GEEPLYWSFPAKKK as substrate incubated for 40 mins in presence of [gamma-33P]-ATP by scintillation counting method relative to control
How it was run: (§3)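 Tested at a single 1 uM in an outsourced commercial kinase-profiling panel, read as percent inhibition. Each value is the mean of two independent experiments.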

[8] = target: Serine/threonine-protein kinase MRCK beta (Homo sapiens) (UniProt Q9Y5S2); test: Inhibition of recombinant human MRCKbeta (1 to 473 residues) at 1 uM using KKRNRTLTV as substrate incubated for 40 mins in presence of [gamma-33P]-ATP by scintillation counting method relative to control
[9] = target: Calcium/calmodulin-dependent protein kinase type 1D (Homo sapiens) (UniProt Q8IU85); test: Inhibition of recombinant full length human CAMKIdelta at 1 uM using calmodulin as substrate incubated for 40 mins in presence of [gamma-33P]-ATP by scintillation counting method relative to control; how it was run: as §2
[10] = target: MAPK/MAK/MRK overlapping kinase (Homo sapiens) (UniProt Q9UQ07); test: Inhibition of recombinant human MOK (1 to 343 residues) at 1 uM using RSRSRSRSRSRSRSR as substrate incubated for 40 mins in presence of [gamma-33P]-ATP by scintillation counting method relative to control
[11] = target: Serine/threonine-protein kinase DCLK2 (Homo sapiens) (UniProt Q8N568); test: Inhibition of recombinant human DCAMKL2 (376 to end residues) at 1 uM using KKLNRTLSFAEPG as substrate incubated for 40 mins in presence of [gamma-33P]-ATP by scintillation counting method relative to control; how it was run: as §3
[12] = system: Hepatocyte growth factor receptor (Homo sapiens), P08581 [D1246H]; test: Inhibition of recombinant human Met D1246H mutant (974 to end residues) at 1 uM using KKKGQEEEYVFIE as substrate incubated for 40 mins in presence of [gamma-33P]-ATP by scintillation counting method relative to control
[13] = system: Mast/stem cell growth factor receptor Kit (Homo sapiens), P10721 [D816H]; test: Inhibition of recombinant human cKIT D816H mutant (544 to end residues) at 1 uM using GGMEDIYFEFMGG as substrate incubated for 40 mins in presence of [gamma-33P]-ATP by scintillation counting method relative to control; how it was run: as §3
Mus musculus = test: Antiangiogenic activity in Matrigel plug angiogenic BALB/c mouse assessed as reduction in blood vessel formation at 10 to 20 mg/kg, sc measured after 10 days by Matrigel plug assay; assay type: functional, organism-based
How it was run: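 Balb/c mice, 5 weeks old, were injected subcutaneously with 750 µL of a 2:1 mix of growth factor-reduced Matrigel and compound (10 or 20 mg/kg) or vehicle. Plugs were harvested after 10 days and the subcutaneous vessels photographed.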

[14] = target: RAC-beta serine/threonine-protein kinase (Homo sapiens) (UniProt P31751); test: Inhibition of recombinant human PKBbeta (120 to end residues) at 1 uM using GRPRTSSFAEGKK as substrate incubated for 40 mins in presence of [gamma-33P]-ATP by scintillation counting method relative to control; how it was run: as §3
[15] = Half life in Sprague-Dawley rat at 10 mg/kg, iv by HPLC-MS analysis; assay type: ADME, organism-based; details: in vivo; how it was run: as §1
[16] = n-octanol/water partition coefficient, log P of the compound by shake flask method based HPLC analysis; assay type: physicochemical
[17] = target: Serine/threonine-protein kinase VRK1 (Homo sapiens) (UniProt Q99986); test: Inhibition of recombinant human VRK1 at 1 uM incubated for 40 mins in presence of [gamma-33P]-ATP by scintillation counting method relative to control
[18] = Toxicity in BALB/c mouse assessed as effect on blood parameter by measuring hematocrit at 40 mg/kg, po administered once two days for 4 times by hematology analyzer; details: in vivo
[19] = target: Dual specificity protein kinase TTK (Homo sapiens) (UniProt P33981); test: Inhibition of recombinant human full length TTK at 1 uM using MBP as substrate incubated for 40 mins in presence of [gamma-33P]-ATP by scintillation counting method relative to control
HUVEC = test: Antiproliferative activity against HUVEC cells assessed as reduction in cell viability at 40 nM measured upto 72 hrs by CCK8 assay; assay type: functional, cell-based; details: Homo sapiens
How it was run: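 HUVECs, 3×10³ cells/well, kept in 1640 medium with 10% FBS at 37°C and 5% CO₂. Cells were treated at 20 or 40 nM or vehicle, and viability was read by CCK-8 (absorbance 450 nm) at 0, 12, 24, 36, 48, 60 and 72 h. Five replicates per sample.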

Chain of MAPK/MAK/MRK overlapping kinase (Homo sapiens) (Q9UQ07 whole entry, the tested form may be a part): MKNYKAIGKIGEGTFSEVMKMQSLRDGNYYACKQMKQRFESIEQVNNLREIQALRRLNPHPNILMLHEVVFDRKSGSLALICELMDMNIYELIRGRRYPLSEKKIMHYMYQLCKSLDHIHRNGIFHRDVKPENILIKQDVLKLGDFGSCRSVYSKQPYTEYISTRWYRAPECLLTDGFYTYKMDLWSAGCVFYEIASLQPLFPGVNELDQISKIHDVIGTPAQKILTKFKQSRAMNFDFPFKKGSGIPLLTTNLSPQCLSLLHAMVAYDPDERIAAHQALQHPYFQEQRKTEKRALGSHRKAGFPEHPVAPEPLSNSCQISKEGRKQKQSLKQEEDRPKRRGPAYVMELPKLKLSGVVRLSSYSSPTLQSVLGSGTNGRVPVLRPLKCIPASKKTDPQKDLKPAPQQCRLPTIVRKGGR
Chain of Dual specificity mitogen-activated protein kinase kinase 4 (Mus musculus) (P47809 whole entry): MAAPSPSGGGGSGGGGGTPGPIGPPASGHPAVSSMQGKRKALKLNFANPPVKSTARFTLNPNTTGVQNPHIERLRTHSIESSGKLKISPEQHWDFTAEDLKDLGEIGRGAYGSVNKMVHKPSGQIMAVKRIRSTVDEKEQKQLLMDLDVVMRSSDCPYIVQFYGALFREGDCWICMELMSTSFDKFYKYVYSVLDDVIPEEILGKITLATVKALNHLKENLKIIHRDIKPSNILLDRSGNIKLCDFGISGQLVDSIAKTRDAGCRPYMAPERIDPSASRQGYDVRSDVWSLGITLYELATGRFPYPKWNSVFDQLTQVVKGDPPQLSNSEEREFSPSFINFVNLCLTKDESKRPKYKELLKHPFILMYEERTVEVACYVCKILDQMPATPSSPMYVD
Chain of Leukocyte tyrosine kinase receptor (Homo sapiens) (P29376 whole entry): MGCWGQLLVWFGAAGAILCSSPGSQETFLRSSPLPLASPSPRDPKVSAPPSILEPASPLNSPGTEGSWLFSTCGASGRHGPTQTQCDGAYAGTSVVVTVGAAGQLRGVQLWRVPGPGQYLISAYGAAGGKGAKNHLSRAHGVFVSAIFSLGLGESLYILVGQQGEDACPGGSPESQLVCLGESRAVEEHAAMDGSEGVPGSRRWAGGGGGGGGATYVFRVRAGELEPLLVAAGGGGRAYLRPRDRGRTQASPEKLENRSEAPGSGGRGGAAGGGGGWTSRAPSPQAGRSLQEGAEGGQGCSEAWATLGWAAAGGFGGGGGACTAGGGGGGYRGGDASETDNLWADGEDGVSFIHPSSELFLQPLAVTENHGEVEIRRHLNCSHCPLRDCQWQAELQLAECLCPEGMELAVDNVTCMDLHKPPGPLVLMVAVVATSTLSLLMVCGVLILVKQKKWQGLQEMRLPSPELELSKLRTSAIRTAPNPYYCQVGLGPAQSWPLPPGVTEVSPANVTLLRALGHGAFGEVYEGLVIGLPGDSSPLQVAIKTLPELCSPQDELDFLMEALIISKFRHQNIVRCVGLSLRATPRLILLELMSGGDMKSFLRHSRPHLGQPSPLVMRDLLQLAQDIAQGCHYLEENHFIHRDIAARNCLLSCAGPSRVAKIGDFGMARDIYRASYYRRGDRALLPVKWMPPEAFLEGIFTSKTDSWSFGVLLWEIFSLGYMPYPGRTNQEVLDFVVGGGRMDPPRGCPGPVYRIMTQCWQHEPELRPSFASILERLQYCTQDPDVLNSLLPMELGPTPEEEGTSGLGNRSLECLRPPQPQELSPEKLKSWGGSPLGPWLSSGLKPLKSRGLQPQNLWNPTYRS
Chain of Serine/threonine-protein kinase B-raf (Homo sapiens) (P15056 whole entry): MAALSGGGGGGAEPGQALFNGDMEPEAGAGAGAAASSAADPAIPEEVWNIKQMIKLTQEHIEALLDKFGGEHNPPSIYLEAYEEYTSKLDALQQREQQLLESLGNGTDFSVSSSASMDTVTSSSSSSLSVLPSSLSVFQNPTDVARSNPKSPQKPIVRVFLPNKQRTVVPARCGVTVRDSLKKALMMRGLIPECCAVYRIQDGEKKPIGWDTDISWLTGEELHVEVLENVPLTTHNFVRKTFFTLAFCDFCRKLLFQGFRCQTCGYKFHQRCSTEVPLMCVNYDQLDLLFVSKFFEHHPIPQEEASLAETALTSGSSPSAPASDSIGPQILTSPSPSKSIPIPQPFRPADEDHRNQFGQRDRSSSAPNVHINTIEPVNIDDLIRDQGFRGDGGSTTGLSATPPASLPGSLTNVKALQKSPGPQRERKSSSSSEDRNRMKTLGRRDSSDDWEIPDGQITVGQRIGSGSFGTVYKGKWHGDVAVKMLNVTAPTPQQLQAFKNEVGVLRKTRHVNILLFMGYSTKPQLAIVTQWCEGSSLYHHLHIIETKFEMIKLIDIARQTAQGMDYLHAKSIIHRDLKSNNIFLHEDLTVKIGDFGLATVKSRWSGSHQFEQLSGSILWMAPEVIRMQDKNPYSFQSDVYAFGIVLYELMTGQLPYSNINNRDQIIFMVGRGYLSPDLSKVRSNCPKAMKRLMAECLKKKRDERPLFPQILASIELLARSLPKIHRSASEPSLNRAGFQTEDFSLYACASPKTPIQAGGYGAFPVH
Chain of Calcium/calmodulin-dependent protein kinase type 1D (Homo sapiens) (Q8IU85 whole entry, looked up, the tested form may be a part): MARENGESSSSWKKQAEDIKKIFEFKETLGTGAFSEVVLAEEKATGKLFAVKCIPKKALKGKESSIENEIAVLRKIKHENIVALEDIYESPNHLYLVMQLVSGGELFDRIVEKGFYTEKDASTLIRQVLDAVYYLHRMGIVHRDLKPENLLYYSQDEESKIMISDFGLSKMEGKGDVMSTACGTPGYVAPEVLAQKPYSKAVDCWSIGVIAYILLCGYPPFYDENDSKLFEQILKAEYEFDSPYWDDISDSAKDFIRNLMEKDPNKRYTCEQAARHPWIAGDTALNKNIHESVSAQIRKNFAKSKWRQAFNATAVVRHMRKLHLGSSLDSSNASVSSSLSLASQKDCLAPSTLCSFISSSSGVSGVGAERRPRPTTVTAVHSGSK
Chain of Hepatocyte growth factor receptor (Homo sapiens), P08581 [D1246H] (P08581 with tags, fused parts or gaps D1246H): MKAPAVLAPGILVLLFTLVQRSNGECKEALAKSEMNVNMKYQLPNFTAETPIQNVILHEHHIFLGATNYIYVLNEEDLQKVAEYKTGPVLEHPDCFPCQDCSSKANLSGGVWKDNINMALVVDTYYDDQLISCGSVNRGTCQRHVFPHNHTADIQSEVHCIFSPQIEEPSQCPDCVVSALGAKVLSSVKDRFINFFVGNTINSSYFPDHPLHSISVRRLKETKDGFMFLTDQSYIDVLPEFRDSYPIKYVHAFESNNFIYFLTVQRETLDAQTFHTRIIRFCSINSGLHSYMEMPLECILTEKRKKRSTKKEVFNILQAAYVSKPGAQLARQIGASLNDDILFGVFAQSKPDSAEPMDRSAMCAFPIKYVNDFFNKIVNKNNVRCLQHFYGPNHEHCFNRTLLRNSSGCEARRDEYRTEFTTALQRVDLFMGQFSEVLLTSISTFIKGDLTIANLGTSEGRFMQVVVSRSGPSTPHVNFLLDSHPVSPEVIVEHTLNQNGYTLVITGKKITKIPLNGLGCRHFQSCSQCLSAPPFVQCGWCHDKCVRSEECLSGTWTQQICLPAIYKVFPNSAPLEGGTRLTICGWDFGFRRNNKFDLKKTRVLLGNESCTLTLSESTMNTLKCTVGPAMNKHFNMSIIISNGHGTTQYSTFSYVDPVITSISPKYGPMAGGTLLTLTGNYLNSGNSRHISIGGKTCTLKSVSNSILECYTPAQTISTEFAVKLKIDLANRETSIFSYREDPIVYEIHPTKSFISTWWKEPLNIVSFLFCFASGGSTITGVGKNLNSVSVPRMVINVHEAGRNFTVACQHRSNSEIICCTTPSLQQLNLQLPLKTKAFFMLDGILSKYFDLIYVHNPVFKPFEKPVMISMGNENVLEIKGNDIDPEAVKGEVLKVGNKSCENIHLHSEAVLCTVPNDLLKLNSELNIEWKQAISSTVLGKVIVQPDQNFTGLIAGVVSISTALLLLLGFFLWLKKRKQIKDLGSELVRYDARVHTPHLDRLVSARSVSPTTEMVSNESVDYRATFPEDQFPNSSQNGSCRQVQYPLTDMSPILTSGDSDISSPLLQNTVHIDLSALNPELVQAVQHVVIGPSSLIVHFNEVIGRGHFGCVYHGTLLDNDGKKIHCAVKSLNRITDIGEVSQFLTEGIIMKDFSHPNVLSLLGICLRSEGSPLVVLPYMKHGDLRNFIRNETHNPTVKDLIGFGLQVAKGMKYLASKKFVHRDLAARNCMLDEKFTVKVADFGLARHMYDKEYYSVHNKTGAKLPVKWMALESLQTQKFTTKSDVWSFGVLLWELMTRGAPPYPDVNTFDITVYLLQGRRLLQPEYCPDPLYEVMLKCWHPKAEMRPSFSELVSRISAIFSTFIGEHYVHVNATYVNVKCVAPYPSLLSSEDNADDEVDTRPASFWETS
Chain of Serine/threonine-protein kinase VRK1 (Homo sapiens) (Q99986 whole entry): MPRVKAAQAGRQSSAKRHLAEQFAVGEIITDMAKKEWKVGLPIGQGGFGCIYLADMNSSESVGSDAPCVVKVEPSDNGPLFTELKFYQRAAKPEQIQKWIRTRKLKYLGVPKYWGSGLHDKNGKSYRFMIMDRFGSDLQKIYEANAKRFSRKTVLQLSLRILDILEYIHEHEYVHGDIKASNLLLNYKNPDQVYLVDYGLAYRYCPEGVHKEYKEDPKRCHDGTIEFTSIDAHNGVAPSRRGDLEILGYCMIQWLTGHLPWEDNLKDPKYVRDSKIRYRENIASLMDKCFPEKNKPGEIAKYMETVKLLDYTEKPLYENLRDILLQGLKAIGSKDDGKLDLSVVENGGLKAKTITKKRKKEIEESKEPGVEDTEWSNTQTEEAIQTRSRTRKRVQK

`Cc1ccc(NC(=O)C2(C(=O)Nc3ccc(Nc4ncc(F)c(-c5cc(F)c6nc(C)n(C(C)C)c6c5)n4)cc3)CC2)cc1` gave an inhibition [1] of 55%, a CL/F [2] of 33.3 mL/min/kg and an inhibition [3] of 12%. For the same molecule, the inhibition [4] was 27%, the TGI (SiHa) was “Active” and the inhibition [5] was 32%. For the same molecule, the inhibition [6] was 73%, the inhibition [7] was 0% and the inhibition [8] was 7%. The inhibition [9] was 1%, the inhibition [10] was 25% and the inhibition [11] was 0%. The inhibition [12] was 55%, the inhibition [13] was 76% and the inhibition (Mus musculus) was “Active”. The inhibition [14] was 0%, the half-life [15] was 120 min and the logP [16] was 2.53. For the same molecule, the inhibition [17] was 9%, the Activity [18] was “Non-Toxic” and the inhibition [19] was 65%.

With `COc1cc2nccc(Oc3ccc(NC(=O)C4(C(=O)Nc5ccc(F)cc5)CC4)cc3)c2cc1OC` [CABOZANTINIB] the inhibition (HUVEC) was “Active”.
